Source: PubChem (several laboratories)
An excerpt weighted towards active compounds, which were near 2.4% of everything screened.
Neddyl block – blocks human cullin neddylation; P61081+Q13564; TR-FRET cullin neddylation, biochemical; inhibition, % at 25 µM; 360,000 tested, 0.58% active; AID 651699; in the data active = inhibition above about 36%
TPT1 inhibitor – C. albicans TPT1 enzyme inhibition | 300,000 tested, 0.81% active | recombinant caTPT1, FP RNA substrate dephosphorylation | inhibition, % at 5 µM;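 active = inhibition above the mean of all tested compounds plus 3 SD, set per screening campaign, cut at about 24% in these data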;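 also: plate controls were DMSO alone for no effect and ferristatin control at 100 nM for full effect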
HNF4A DNA FP – change in binding of human HNF4 alpha to DNA. HNF4a-FITC DNA binding, fluorescence polarization, 1 h. activity change, % at 10 µM. 360,000 tested, 0.3% active. AID 1224865; in the data active = activity change above about 30%, passing the limit was not always enough
CSN inh – CSN deneddylation inhibition; Q92905; Purified CSN, SCF-Nedd8-OG deneddylation, fluorescence polarization; inhibition, % at 12.5 µM; 360,000 tested, 0.38% active; AID 651999;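 active = pattern-corrected inhibition above about 35%, with an unprinted fluorescence ratio check between 0.5 and 1.5, limit read from the data, passing the limit was not always enough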;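 also: 0% = enzyme with substrate and 100% = substrate without enzyme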
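Test system: Human Csn5 produced in HEK293T cells | Compound: 12.5 µM single point | Times: 90 min, room temperature | Signal: Fluorescence polarization readout | Read-out basis: % inhibition of substrate cleavage by Csn5 | Controls: no-enzyme wells high, enzyme-with-substrate wells low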
Rpn11 inh – inhibitors of human proteasome Rpn11. O00487. human 26S proteasome, Ub4-pepOG fluorescence polarization; 20S core pre-blocked with epoxomicin. inhibition, % at 20 µM. 360,000 tested, 0.59% active;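 active = inhibition at 20 µM, scaled to each plate's controls, above about 33%, limit read from the data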
Rin1-Abl PPI inh – human Rin1-Abl interaction inhibition; P00519+Q13671; TR-FRET Rin1/Abl binding, biochemical; inhibition, % at 7.35 µM; 360,000 tested, 0.4% active; in the data active = inhibition above about 5%, passing the limit was not always enough
TPT1 inh confirm – TPT1 (C. albicans) inhibition, confirmation; shares compounds with TPT1 inhibitor; recombinant caTPT1, fluorescence polarization, RNase T1 coupled; inhibition, % at 5 µM; 2,400 tested, 74% active;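 active = inhibition above the primary screen limit, the mean inhibition of all tested compounds plus 3 SD, cut at about 25% in these data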
RNase T1 inh – counter-screen for TPT1 inhibitors: inhibitors of Aspergillus oryzae RNase T1; AID 2153; inhibition, % at 5 µM; RNase T1 cleavage, fluorescence polarization, 1536-well; 2,400 tested, 83% active; shares compounds with TPT1 inhibitor;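 active = inhibition above the solvent-only control well mean plus 3 SD, limit set per screening run, cut at about 23% in these data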;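 also: plate controls were DMSO wells with enzyme for no effect and wells without RNase T1 for full effect; inhibitors block cleavage so intact labeled substrate keeps polarization high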
Starred values were filed as active, the others as inactive; i = inactive; · = no result shown; + = active, no number.

SMILES | Neddyl block | TPT1 inhibitor | HNF4A DNA FP | CSN inh | Rpn11 inh | Rin1-Abl PPI inh | TPT1 inh confirm | RNase T1 inh
O=C1NC(=S)N/C1=C/C=C/c1ccccc1 | -12 | 0 | 1 | 3 | -2 | -6 | · | ·
CN1CCS/C1=C/C=C1\SC(=S)N(CC(=O)O)C1=O | i | 169* | 171 | -75 | · | -35 | 180* | 167*
CCOc1ccc(CCNC(=O)c2ccc(NC3=NC4CS(=O)(=O)CC4S3)cc2)cc1 (configuration not stated) | 1 | -1 | 1 | -1 | -6 | 4 | · | ·
O=C1/C(=C\c2cccnc2)Sc2ccccc21 | 19 | 2 | 0 | 3 | 2 | -2 | · | ·
CCCCCCc1cc2cc(C(N)=O)c(=N)oc2cc1O | · | 67* | · | · | · | · | 8 | 22*
COCC(=O)Nc1nc(-c2ccc(C)cc2)c(C)s1 | 5 | 1 | 4 | -2 | 3 | -1 | · | ·
CCN(CC)S(=O)(=O)c1ccc(C(=O)/C=C/c2ccc(-c3ccc([N+](=O)[O-])cc3)o2)cc1 | -24 | 30* | 0 | 7 | 34 | 1 | 49* | 53*
O=Nc1c2ccc[nH]c-2c2ccc([N+](=O)[O-])cc12 | -27 | -3 | 0 | 1 | -2 | -2 | · | ·
O=C(/C=C/c1ccc2ccccc2n1)c1cc(Br)ccc1O | 5 | 43* | 29 | 17 | · | -3 | 16 | 23*
OCC[n+]1ccc(/C=C/c2c[nH]c3ccccc23)cc1 | -51 | 57* | 103 | 85 | · | -107 | 59* | 65*
CCN(CC)C1=CC2=CC(=C(C#N)C#N)CCC2CC1 (configuration not stated) | i | 32* | -99 | -75 | · | -29 | 22 | 37*
O=C(c1ccco1)N1N=C(c2cccs2)CC1c1ccccc1O (configuration not stated) | 54* | 3 | 8 | 6 | 14 | -4 | · | ·
O=C(c1ccc(Br)o1)N1CCN(Cc2ccccc2Cl)CC1 | -2 | -2 | 2 | -5 | -2 | -1 | · | ·
Nc1c(C(=O)c2ccccc2)sc2snc(SCC(=O)c3ccccc3)c12 | -27 | 102* | 16 | 4 | 38 | 1 | 71* | 77*
NNC(=O)C(Cc1cnc[nH]1)NC(=O)OCc1ccccc1 (configuration not stated) | 0 | 5 | -1 | 1 | -1 | 2 | · | ·
O=C(Nc1ccc(N2CCOCC2)cc1)c1cc2ccccc2o1 | 3 | 3 | -5 | -1 | 3 | -2 | · | ·
Cc1ccc(O)c(CCc2ccc(O)cc2)n1 | 6 | -1 | -1 | -12 | -3 | 1 | · | ·
COc1ccc(Cc2c(-c3ccc(OC)c(OC)c3)nc3ccc(C)cn23)c(C)c1 | 29 | · | 8 | 2 | 16 | -1 | · | ·
Cc1ccc(S(=O)(=O)N2CCCC2)s1 | 2 | -1 | 2 | 6 | -2 | 1 | · | ·
Cc1cccn2c(=O)nc(SCC(=O)N3CCC(C)CC3)nc12 | 8 | 0 | 2 | 2 | -3 | 2 | · | ·
COc1ccc(/C=c2\s/c(=C/C(=O)c3ccc(C)cc3)[nH]c2=O)c(OC)c1 | -21 | 67* | 36 | -37 | · | 0 | 28* | 37*
CC(=O)N(\C=C/C=C/C=C1\Sc2ccccc2C1=O)c1ccccc1 | -31 | 58* | 49* | 1 | 18 | 1 | 84* | 94*
COc1cc2cc(/C=C/C(=O)c3ccco3)c(Cl)nc2cc1OC | 31 | 33* | 16 | 23 | · | -1 | 47* | 56*
CC(=O)C1=NN(c2ccccc2)C(c2ccc3c(c2)OCO3)N1c1ccccc1 (configuration not stated) | · | 27* | 11 | 3 | 11 | 2 | 46* | 59*
Cc1c(O)c2c3c(cccc3c1O)C(=O)N(c1ccccc1)C2=O | -257 | 39* | -3 | 10 | -9 | 0 | 27* | 40*
SMILES | Neddyl block | TPT1 inhibitor | HNF4A DNA FP | CSN inh | Rpn11 inh | Rin1-Abl PPI inh | TPT1 inh confirm | RNase T1 inh
COCCNC(=S)N/N=C/c1ccc(-c2ccc([N+](=O)[O-])cc2)o1 | -26 | 47* | 20 | 9 | · | -2 | 50* | 63*
COc1ccc(-c2ccc3c(N)c(C(=O)c4ccc(OC)c(OC)c4)sc3n2)cc1 | 18 | 54* | 21 | 5 | 32 | 2 | 60* | 70*
N#C/C(=C\c1ccc(N2CCOCC2)cc1)c1ccccc1 | 2 | 3 | 0 | 6 | 4 | -2 | · | ·
Clc1ccc(N2CCN(/N=C/c3cccnc3)CC2)cc1 | -12 | 3 | -2 | 1 | 1 | 0 | · | ·
CCNC(=O)C1(C)CCN(Cc2noc(-c3c(C)noc3C)n2)C1 (configuration not stated) | 0 | · | 0 | 1 | -2 | -1 | · | ·
COC(=O)c1cccc(Cn2c(Cl)c(/C=N/NC(=O)c3ccco3)sc2=O)c1 | -21 | 11 | 8 | 2 | 7 | -4 | · | ·
CCOC(=O)/C=c1/s/c(=C/c2ccc3cc(OC)ccc3c2)c(=O)n1CC(=O)NCC1CCCO1 (configuration not stated) | 37 | · | 34 | 24 | · | -1 | · | ·
NNc1nc2c(-c3ccc(F)cc3)nnn2c2ccccc12 | 24 | 29* | 25 | 18 | · | 0 | 81* | 91*
COc1ccc(-n2nc3c(N4CCC(C(=O)N5CCC(C)CC5)CC4)nnc(C)c3c2C)cc1 | 22 | 79* | 99* | 64* | · | -13 | 72* | 81*
Cc1ccc(C2C(C#N)=C(N)Oc3c2sc2ccccc32)o1 (configuration not stated) | · | 65* | · | · | · | · | 86* | 96*
O=C(COc1coc(CN2CCCc3ccccc32)cc1=O)Nc1ccc([N+](=O)[O-])cc1 | -13 | 32* | 0 | -1 | -4 | 0 | 10 | 17
O=C(NNC(=O)c1ccccc1O)c1ccc(S(=O)(=O)Nc2ccccc2)cc1 | 9 | 0 | 3 | 4 | -7 | -6 | · | ·
O=C(O)c1cc(Cl)ccc1-c1ccc(/C=C/c2cc(C(F)(F)F)[nH]c(=O)n2)o1 | 18 | 62* | 76 | -90 | · | 0 | 85* | 91*
COc1ccc(-n2c(O)c(/C=N/NS(=O)(=O)c3cccc([N+](=O)[O-])c3)c3ccccc3c2=O)cc1OC | 33 | 70* | 114 | 30 | · | 0 | 115* | 118*
COc1ccc(N(C(=O)c2cccnc2)S(=O)(=O)c2cccc([N+](=O)[O-])c2)cc1 | -24 | 68* | 0 | -1 | 1 | 3 | 5 | 7
